From article PMC11758009 (Scientific Reports, 2025)

How the values were obtained:
[1] = tested on: LAT1, LAT2, LAT3, LAT4, B^0AT1, ATB^0,+; details: cited from earlier work
SNAT5 = SNAT5 (Homo sapiens, UniProt Q8WUX1); assay: Xenopus oocyte expression system, L-[14C]glutamine uptake by SNAT5; type: cell-based; details: 1 and 10 µM compound; 50 µM substrate; 30 min; ND96
Summary of the method: (§1)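 Defolliculated Xenopus laevis oocytes injected with transporter cRNA (25 ng/oocyte), assayed 2–4 days after injection. Uptake at room temperature of 50 µM radiolabelled substrate with test compound at 1 or 10 µM. Buffers were ND96 (pH 7.5) for Na⁺-dependent transport, or a Na⁺-free version with choline chloride. Scintillation counting; mean ± S.D., n = 5–13, three independent oocyte batches.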

human LAT2 = human LAT2 (Homo sapiens, UniProt Q9UHI5); assay: Inhibition of L-[14C]alanine uptake in HEK293-hLAT2 cells; type: cell-based; details: 0.1, 1 and 10 µM compound, 1 µM L-[14C]alanine
Summary of the method: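 Stable HEK293-hLAT2 cells were seeded at 2.4 × 10⁵ cells/well on poly-D-lysine and grown 2 days. They were pre-incubated 10 min at 37 °C in Na⁺-free HBSS (choline chloride, 25 mM HEPES, pH 7.4). Uptake of 1 µM L-[¹⁴C]alanine ran for 1 min, with test compound (from DMSO stocks) added together with substrate. Cells were washed ice-cold, lysed in 0.1 N NaOH, counted by liquid scintillation, and lysate protein was measured by BCA.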

S2-LAT1 cells = details: LAT1-expressing cells; cited from earlier work
y^+LAT1 = y^+LAT1 (Homo sapiens, UniProt Q9UM01); assay: Xenopus oocyte expression system, L-[14C]leucine uptake by y+LAT1; type: cell-based; details: 1 and 10 µM compound; 50 µM substrate; 30 min; ND96
Summary of the method: (§2)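 Defolliculated Xenopus laevis oocytes injected with transporter cRNA (25 ng/oocyte) plus equimolar 4F2hc cRNA, and assayed 2–4 days later. Uptake of 50 µM L-[¹⁴C]leucine at room temperature with test compound at 1 or 10 µM. Buffers were ND96 (pH 7.5) or a Na⁺-free version with choline chloride in place of NaCl. Scintillation counting; mean ± S.D., n = 5–13, three oocyte batches.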

[2] = liver; cited from earlier work
LAT1 [3] = biological target: T1, LAT1 (Homo sapiens, UniProt Q01650); assay: Sustained inhibition assay; type: cell-based; details: reduction in inhibition over first 10 min after washout relative to 0 min
Summary of the method: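 HEK293-hLAT1 cells exposed to test compound or 0.6% DMSO control in culture medium for 30 min at 37 °C. Washed three times and kept in fresh medium for 0, 10, 20, 30 or 60 min or 24 h. Then rinsed with Na⁺-free HBSS and given 1 µM L-[¹⁴C]leucine for 1 min. Uptake taken as % of control at each time. Reduction rate = (%uptake 10 min – %uptake 0 min)/(100 – %uptake 0 min) × 100. Three independent experiments, each in quadruplicate.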
Target sequence in this assay (Q01650 whole entry): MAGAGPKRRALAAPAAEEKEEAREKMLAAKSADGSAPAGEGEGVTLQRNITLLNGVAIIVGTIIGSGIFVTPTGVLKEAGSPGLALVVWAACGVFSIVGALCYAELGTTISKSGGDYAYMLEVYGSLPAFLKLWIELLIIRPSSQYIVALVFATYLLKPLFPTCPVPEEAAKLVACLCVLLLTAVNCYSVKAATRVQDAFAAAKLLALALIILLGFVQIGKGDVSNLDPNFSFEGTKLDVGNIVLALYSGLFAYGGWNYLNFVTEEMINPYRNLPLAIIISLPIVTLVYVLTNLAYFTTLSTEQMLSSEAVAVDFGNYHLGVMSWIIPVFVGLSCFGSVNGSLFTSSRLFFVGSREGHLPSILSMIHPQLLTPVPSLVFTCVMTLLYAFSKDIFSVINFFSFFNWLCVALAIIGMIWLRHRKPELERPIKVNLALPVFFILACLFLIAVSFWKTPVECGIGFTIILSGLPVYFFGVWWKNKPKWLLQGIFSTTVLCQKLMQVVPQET
Target sequence in this assay (P08195 103-630 partner): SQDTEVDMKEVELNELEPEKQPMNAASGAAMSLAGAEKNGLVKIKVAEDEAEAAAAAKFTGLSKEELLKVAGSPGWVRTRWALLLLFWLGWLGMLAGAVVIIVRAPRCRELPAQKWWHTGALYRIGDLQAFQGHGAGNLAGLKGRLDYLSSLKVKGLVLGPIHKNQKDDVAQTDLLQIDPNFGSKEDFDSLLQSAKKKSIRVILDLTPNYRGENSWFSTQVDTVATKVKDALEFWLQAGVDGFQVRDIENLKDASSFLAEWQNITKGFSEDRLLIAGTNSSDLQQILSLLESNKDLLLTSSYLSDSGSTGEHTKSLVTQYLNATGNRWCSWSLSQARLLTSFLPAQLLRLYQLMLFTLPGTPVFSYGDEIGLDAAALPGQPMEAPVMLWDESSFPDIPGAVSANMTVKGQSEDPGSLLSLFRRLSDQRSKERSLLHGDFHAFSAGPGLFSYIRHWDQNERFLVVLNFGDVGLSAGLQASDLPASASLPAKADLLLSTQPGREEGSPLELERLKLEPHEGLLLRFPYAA

SNAT3 = SNAT3 (Homo sapiens, UniProt Q99624); assay: Xenopus oocyte expression system, L-[14C]glutamine uptake by SNAT3; type: cell-based; details: 1 and 10 µM compound; 50 µM substrate; 30 min; ND96
Summary of the method: as §1

LAT1 [4] = biological target: T1, LAT1; assay: Xenopus oocyte expression system, L-[14C]leucine uptake by LAT1; type: cell-based; details: 50 µM substrate, 30 min, Na+-free
Summary of the method: as §2
Target sequence in this assay (Q01650 whole entry): as the sequence (Q01650 whole entry) above
Target sequence in this assay (P08195 102-630 partner): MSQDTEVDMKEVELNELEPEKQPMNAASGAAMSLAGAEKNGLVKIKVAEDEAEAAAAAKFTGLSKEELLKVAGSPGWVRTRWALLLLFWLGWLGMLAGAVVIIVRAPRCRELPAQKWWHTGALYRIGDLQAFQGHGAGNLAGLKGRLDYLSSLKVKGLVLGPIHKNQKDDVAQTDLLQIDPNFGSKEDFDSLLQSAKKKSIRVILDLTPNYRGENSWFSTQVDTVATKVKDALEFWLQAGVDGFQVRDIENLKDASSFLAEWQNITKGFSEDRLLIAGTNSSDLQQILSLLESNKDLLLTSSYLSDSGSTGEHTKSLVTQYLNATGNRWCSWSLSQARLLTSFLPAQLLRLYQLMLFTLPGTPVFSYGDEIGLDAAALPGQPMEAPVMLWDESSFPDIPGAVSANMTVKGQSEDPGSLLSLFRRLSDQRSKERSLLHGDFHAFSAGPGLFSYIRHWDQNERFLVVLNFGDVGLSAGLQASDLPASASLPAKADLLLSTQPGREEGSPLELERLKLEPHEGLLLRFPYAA

ATB^0,+ = ATB^0,+ (Homo sapiens, UniProt Q9UN76); assay: Xenopus oocyte expression system, L-[14C]leucine uptake by ATB0,+; type: cell-based; details: 1 and 10 µM compound; 50 µM substrate; 30 min; ND96
Summary of the method: (§3)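 Defolliculated Xenopus laevis oocytes injected with transporter cRNA (25 ng/oocyte) or with water as control, assayed 2–4 days after injection. Uptake over 30 min at room temperature of 50 µM labelled substrate: L-[¹⁴C]leucine for ATB0,+, L-[¹⁴C]tyrosine for TAT1, L-[¹⁴C]cystine for b0,+. Test compound at 1 or 10 µM. Scintillation counting; mean ± S.D., n = 5–13, three oocyte batches.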

ASCT1 = ASCT1 (Homo sapiens, UniProt P43007); assay: Xenopus oocyte expression system, L-[14C]alanine uptake by ASCT1; type: cell-based; details: 1 and 10 µM compound; 50 µM substrate; 30 min; ND96
Summary of the method: as §1

B^0AT1 = B^0AT1 (Homo sapiens, UniProt Q695T7); assay: Xenopus oocyte expression system, L-[14C]leucine uptake by B0AT1; type: cell-based; details: 1 and 10 µM compound; 50 µM substrate; 30 min; ND96
Summary of the method: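 B⁰AT1 cRNA (25 ng/oocyte) co-injected with equimolar collectrin cRNA into defolliculated Xenopus laevis oocytes, assayed 2–4 days later. Uptake of 50 µM L-[¹⁴C]leucine over 30 min at room temperature in ND96 (pH 7.5), with test compound at 1 or 10 µM. Water-injected oocytes served as controls. Scintillation counting; mean ± S.D., n = 5–13, three oocyte batches.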

ASCT2 = ASCT2 (Homo sapiens, UniProt Q15758); assay: Xenopus oocyte expression system, L-[14C]alanine uptake by ASCT2; type: cell-based; details: 1 and 10 µM compound; 50 µM substrate; 30 min; ND96
Summary of the method: as §1

TAT1 = TAT1 (Homo sapiens, UniProt Q8TF71); assay: Xenopus oocyte expression system, L-[14C]tyrosine uptake by TAT1; type: cell-based; details: 1 and 10 µM compound; 50 µM substrate; 30 min; Na+-free
Summary of the method: as §3

b^0,+ = assay: Xenopus oocyte expression system, L-[14C]cystine uptake by b0,+; type: cell-based; details: 1 and 10 µM compound; 50 µM substrate; 30 min; Na+-free
Summary of the method: as §3

LAT2 = LAT2 (Homo sapiens, UniProt Q9UHI5); assay: Xenopus oocyte expression system, L-[14C]alanine uptake by LAT2; type: cell-based; details: 1 and 10 µM compound; 50 µM substrate; 30 min
Summary of the method: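 Defolliculated Xenopus laevis oocytes were injected with polyadenylated human LAT2 cRNA (25 ng/oocyte) plus equimolar 4F2hc cRNA. Water-injected oocytes served as controls. After 2–4 days, oocytes took up 50 µM ¹⁴C-labelled substrate for 30 min at room temperature, with or without test compound, in ND96 (pH 7.5) or its Na⁺-free choline chloride version. Radioactivity was determined by liquid scintillation counting.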

LAT1 [5] = biological target: T1, LAT1; assay: Inhibition of L-[14C]leucine uptake in HEK293-hLAT1 cells; type: cell-based
Summary of the method: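 HEK293-hLAT1 cells grown 2 days on poly-D-lysine, then preincubated 10 min at 37 °C in Na⁺-free choline-HBSS (HEPES, pH 7.4). L-[¹⁴C]leucine (1–400 µM) uptake for 1 min, with test compound added from DMSO alongside the substrate at two levels (0.1/0.5 or 1/5 µM) or with DMSO alone. Cells washed ice-cold, lysed in NaOH, counted by scintillation, normalised to BCA protein. Michaelis–Menten and Lineweaver–Burk fits gave Ki; mean ± S.D., n = 4.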
Target sequence in this assay (Q01650 whole entry): as the sequence (Q01650 whole entry) above
Target sequence in this assay (P08195 103-630 partner): as the sequence (P08195 103-630 partner) above

SNAT2 = SNAT2 (Homo sapiens, UniProt Q96QD8); assay: Xenopus oocyte expression system, L-[14C]alanine uptake by SNAT2; type: cell-based; details: 1 and 10 µM compound; 50 µM substrate; 30 min; ND96
Summary of the method: as §1

LAT4 = LAT4 (Homo sapiens, UniProt Q8N370); assay: Xenopus oocyte expression system, L-[14C]leucine uptake by LAT4; type: cell-based; details: 1 and 10 µM compound; 50 µM substrate; 30 min
Summary of the method: as §1

HEK293-hLAT1 cells = assay: Cell proliferation assay; type: cell-based; details: Homo sapiens, 72 h, read-out: GI50 (proliferation)
Summary of the method: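 HEK293 cells stably expressing human LAT1, kept in MEM with 10% FBS, non-essential amino acids and G418 (0.9 mg/mL) at 37 °C and 5% CO₂. Seeded at 1.5 × 10³ cells/well on poly-D-lysine and treated next day with test compound (0.003–30 µM) for 72 h. CCK-8 read-out. Inhibition = (C–T)/(C–T₀) × 100, with T₀ at 0 h. GI50 from curve fit; mean ± S.D., n = 4.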

[6] = patients with advanced solid tumors; cited from earlier work
LAT1 [7] = biological target: T1, LAT1; assay: Temperature-dependent uptake of 14C-labeled compound in HEK293-hLAT1 cells; type: cell-based; details: 1 µM 14C-labeled compound, 1 min, 37 °C vs on ice
Summary of the method: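 HEK293-hLAT1 cells in Na⁺-free HBSS given 1 µM ¹⁴C-labelled test compound, or 1 µM L-[¹⁴C]leucine for comparison, for 1 min on ice or at 37 °C. Cell-associated radioactivity measured by scintillation counting of the lysate.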
Target sequence in this assay (Q01650 whole entry): as the sequence (Q01650 whole entry) above
Target sequence in this assay (P08195 103-630 partner): as the sequence (P08195 103-630 partner) above

HEK293-hLAT2 cells = assay: Cell proliferation assay; type: cell-based, human; details: 72 h, 0.003-30 µM
Summary of the method: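 HEK293 cells stably expressing human LAT2, kept under G418 selection at 37 °C and 5% CO₂, were seeded at 1.5 × 10³ cells/well on poly-D-lysine. Next day they were exposed to test compound for 72 h, and cell number was read with CCK-8. Inhibition was calculated as (C – T)/(C – T₀) × 100, with T₀ taken at 0 h. GI₅₀ is the concentration giving 50% inhibition. Mean ± S.D., n = 4.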

S2-LAT2 cells = details: LAT2-expressing cells; cited from earlier work
SNAT1 = SNAT1 (Homo sapiens, UniProt Q9H2H9); assay: Xenopus oocyte expression system, L-[14C]alanine uptake by SNAT1; type: cell-based; details: 1 and 10 µM compound; 50 µM substrate; 30 min; ND96
Summary of the method: as §1

y^+LAT2 = y^+LAT2 (Homo sapiens, UniProt Q92536); assay: Xenopus oocyte expression system, L-[14C]leucine uptake by y+LAT2; type: cell-based; details: 1 and 10 µM compound; 50 µM substrate; 30 min; ND96
Summary of the method: as §2

SNAT4 = SNAT4 (Homo sapiens, UniProt Q969I6); assay: Xenopus oocyte expression system, L-[14C]alanine uptake by SNAT4; type: cell-based; details: 10 µM compound; 50 µM substrate; 30 min; ND96
Summary of the method: as §1

LAT3 = LAT3 (Homo sapiens, UniProt O75387); assay: Xenopus oocyte expression system, L-[14C]leucine uptake by LAT3; type: cell-based; details: 1 and 10 µM compound; 50 µM substrate; 30 min
Summary of the method: as §1

biliary tract cancer = details: phase II, patients with biliary tract cancer; cited from earlier work

SNAT3, sequence (Q99624 whole entry): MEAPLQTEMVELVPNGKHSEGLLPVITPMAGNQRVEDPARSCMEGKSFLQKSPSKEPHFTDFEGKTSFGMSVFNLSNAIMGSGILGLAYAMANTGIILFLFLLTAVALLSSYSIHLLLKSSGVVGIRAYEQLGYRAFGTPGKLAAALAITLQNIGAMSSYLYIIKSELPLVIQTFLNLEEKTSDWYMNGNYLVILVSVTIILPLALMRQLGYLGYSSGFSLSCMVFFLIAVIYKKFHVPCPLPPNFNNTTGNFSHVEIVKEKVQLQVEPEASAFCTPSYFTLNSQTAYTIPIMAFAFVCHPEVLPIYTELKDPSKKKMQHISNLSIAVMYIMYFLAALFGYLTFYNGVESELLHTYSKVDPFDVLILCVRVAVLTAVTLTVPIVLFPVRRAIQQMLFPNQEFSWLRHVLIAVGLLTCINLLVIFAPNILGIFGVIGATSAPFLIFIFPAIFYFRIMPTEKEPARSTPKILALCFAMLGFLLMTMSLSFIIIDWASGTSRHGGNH
B^0AT1, sequence (Q695T7 whole entry): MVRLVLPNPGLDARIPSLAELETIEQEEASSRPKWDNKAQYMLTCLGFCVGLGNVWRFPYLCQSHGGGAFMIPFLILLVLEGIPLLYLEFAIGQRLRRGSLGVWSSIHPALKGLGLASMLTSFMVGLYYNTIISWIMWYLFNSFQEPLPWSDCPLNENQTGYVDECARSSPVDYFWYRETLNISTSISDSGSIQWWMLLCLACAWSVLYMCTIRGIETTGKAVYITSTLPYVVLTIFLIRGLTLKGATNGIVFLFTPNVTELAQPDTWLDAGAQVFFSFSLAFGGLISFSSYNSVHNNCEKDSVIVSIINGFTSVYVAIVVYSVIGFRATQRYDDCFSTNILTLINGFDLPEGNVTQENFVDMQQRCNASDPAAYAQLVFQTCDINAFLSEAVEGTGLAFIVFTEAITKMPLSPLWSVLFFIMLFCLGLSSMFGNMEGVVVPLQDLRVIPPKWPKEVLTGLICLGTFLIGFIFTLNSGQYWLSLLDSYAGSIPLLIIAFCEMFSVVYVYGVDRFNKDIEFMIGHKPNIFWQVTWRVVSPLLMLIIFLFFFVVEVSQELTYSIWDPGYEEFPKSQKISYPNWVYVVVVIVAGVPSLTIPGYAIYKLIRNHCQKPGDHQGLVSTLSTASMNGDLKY
B^0AT1, sequence (Q9HBJ8 15-222 partner): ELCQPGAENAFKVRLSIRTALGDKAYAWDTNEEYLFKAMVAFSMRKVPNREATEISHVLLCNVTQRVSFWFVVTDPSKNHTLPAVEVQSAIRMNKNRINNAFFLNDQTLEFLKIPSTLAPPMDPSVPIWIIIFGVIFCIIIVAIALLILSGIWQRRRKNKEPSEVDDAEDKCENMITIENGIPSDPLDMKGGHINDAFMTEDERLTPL
ATB^0,+, sequence (Q9UN76 whole entry): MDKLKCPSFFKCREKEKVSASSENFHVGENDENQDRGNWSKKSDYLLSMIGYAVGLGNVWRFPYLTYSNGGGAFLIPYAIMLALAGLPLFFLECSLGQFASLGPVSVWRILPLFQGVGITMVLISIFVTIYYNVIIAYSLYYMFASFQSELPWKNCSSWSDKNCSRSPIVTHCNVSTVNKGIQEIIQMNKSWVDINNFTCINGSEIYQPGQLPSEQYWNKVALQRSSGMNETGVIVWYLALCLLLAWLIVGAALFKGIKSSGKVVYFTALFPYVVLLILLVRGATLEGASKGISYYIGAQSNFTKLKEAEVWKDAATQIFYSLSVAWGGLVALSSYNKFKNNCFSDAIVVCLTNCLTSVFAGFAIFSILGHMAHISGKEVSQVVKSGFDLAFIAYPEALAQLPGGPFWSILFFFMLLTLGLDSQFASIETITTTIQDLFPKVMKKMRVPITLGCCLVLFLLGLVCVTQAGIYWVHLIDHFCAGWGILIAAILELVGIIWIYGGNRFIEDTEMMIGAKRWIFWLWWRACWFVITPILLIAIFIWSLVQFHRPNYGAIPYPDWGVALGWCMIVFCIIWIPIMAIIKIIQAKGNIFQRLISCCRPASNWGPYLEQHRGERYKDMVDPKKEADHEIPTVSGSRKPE
LAT2, sequence (Q9UHI5 whole entry): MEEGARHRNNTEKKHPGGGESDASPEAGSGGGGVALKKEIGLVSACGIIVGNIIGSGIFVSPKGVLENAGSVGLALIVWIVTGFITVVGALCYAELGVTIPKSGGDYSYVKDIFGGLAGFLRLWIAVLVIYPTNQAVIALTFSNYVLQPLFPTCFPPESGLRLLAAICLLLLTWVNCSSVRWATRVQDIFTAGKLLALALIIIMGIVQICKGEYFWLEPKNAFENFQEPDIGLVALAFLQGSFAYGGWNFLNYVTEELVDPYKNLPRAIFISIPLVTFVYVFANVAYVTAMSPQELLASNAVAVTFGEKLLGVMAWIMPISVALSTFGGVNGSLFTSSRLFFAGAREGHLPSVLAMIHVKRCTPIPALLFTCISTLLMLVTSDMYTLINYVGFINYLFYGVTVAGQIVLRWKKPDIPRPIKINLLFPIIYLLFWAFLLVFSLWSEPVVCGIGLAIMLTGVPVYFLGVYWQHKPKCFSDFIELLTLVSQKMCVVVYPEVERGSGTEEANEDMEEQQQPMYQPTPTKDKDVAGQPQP
LAT2, sequence (P08195 102-630 partner): as the sequence (P08195 102-630 partner) above
human LAT2, sequence (Q9UHI5 whole entry): as the sequence (Q9UHI5 whole entry) above
human LAT2, sequence (P08195 103-630 partner): as the sequence (P08195 103-630 partner) above

## NC1(C(=O)O)CC2CCC1C2 (centres unmarked) [BCH]
[1]
  Transporters inhibited: inhibit not only all system L transporters (LAT1, LAT2, LAT3, LAT4) but also B^0AT1 (system B^0) and ATB^0,+ (system B^0,+)

## Nc1cc(COc2c(Cl)cc(C[C@H](N)C(=O)O)cc2Cl)c2oc(-c3ccccc3)nc2c1 [nanvuranlat, (2S)-2-amino-3-[4-[(5-amino-2-phenyl-1,3-benzoxazol-7-yl)methoxy]-3,5-dichlorophenyl]propanoic acid]
SNAT5
  Inhibition of SNAT5-mediated L-[14C]glutamine uptake: no significant inhibition
Human LAT2
  Inhibition of LAT2-mediated L-[14C]alanine uptake: neither compound exhibited inhibitory effects on LAT2
S2-LAT1 cells
  Growth inhibition of S2-LAT1 cells: potently inhibited the growth
y^+LAT1
  Inhibition of y+LAT1-mediated L-[14C]leucine uptake: Neither compound inhibited
[2]
  Metabolism: rapidly metabolized to its N-acetyl derivative in the liver
LAT1 [3]
  Inhibition reduction rate: 29.8%
SNAT3
  Inhibition of SNAT3-mediated L-[14C]glutamine uptake: no significant inhibition
LAT1 [4]; 1 µM compound
  Inhibition of LAT1-mediated L-[14C]leucine uptake: significantly inhibited
LAT1 [4]; 10 µM compound
  Inhibition of LAT1-mediated L-[14C]leucine uptake: significantly inhibited
ATB^0,+
  Inhibition of ATB0,+-mediated L-[14C]leucine uptake: Neither compound inhibited
ASCT1
  Inhibition of ASCT1-mediated L-[14C]alanine uptake: no significant inhibition
B^0AT1
  Inhibition of B0AT1-mediated L-[14C]leucine uptake: Neither compound inhibited
ASCT2
  Inhibition of ASCT2-mediated L-[14C]alanine uptake: no significant inhibition
TAT1
  Inhibition of TAT1-mediated L-[14C]tyrosine uptake: Neither compound inhibited
b^0,+
  Inhibition of b0,+-mediated L-[14C]cystine uptake: Neither compound inhibited
LAT2
  Inhibition of LAT2-mediated L-[14C]alanine uptake: neither nanvuranlat nor N-acetyl-nanvuranlat inhibited
LAT1 [5]
  Ki: 38.7 ± 5.1 nM
LAT1 [5]; 0.1, 1 and 10 µM compound, 1 µM L-[14C]leucine, HEK293-hLAT1
  Inhibition of LAT1-mediated L-[14C]leucine uptake: inhibited LAT1 in a concentration-dependent manner
LAT1 [5]; HEK293-hLAT1, L-[14C]leucine
  Mode of LAT1 inhibition (Lineweaver-Burk plot): competitive inhibitors
SNAT2
  Inhibition of SNAT2-mediated L-[14C]alanine uptake: no significant inhibition
LAT4
  Inhibition of LAT4-mediated L-[14C]leucine uptake: no inhibitory effects
HEK293-hLAT1 cells
  GI50: 1830 ± 310 nM
[6]
  Safety profile in clinical trials: acceptable safety profile
LAT1 [7]
  Temperature dependence of cell-associated radioactivity (transport by LAT1): not transported by LAT1
HEK293-hLAT2 cells
  Inhibition of proliferation: neither compound exhibited an inhibitory effect
S2-LAT2 cells
  Growth inhibition of S2-LAT2 cells: minimal effects
SNAT1
  Inhibition of SNAT1-mediated L-[14C]alanine uptake: no significant inhibition
y^+LAT2
  Inhibition of y+LAT2-mediated L-[14C]leucine uptake: Neither compound inhibited
SNAT4
  Inhibition of SNAT4-mediated L-[14C]alanine uptake: non-significant trend towards inhibition
LAT3
  Inhibition of LAT3-mediated L-[14C]leucine uptake: no inhibitory effects
Biliary tract cancer
  Primary endpoint (progression-free survival): met its primary endpoint of improving progression-free survival
